“And” between values parts separate entries of the source, which are not always exact repeats. Equal values may be shown once. Marks after values point to notes of the source that are not given here. Values belong to the compound of their own block, whether it stands above or below them.
Columns and labels:
[1] = cited from earlier work
[2] = Stability of EHop-016 in mouse plasma; assay type: in vitro ADME; conditions: for Concentration Measured (Mean ± S.D.): n=6; for Accuracy (% RE): stable if within ± 15 %
In short: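 Test compound was spiked into mouse plasma at 5 and 1000 ng/mL and held on the bench for 5 h, six replicates per level. It was then extracted by protein precipitation and quantified by UPLC/MS/MS against plasma calibration standards. Accuracy was %RE against nominal and precision was %RSD. The compound counted as stable when %RE was within ± 15 %.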

metastatic cancer cells [3] = conditions: higher concentrations; cited from earlier work
mammary fat pad tumor = conditions: 25 mg/kg body weight (BW), nude mice; cited from earlier work
Rac = conditions: read-out: IC50, Rac activity; metastatic cancer cells; cited from earlier work
[4] = Pharmacokinetics in nude mice after single IP or PO dose; assay type: in vivo, athymic nude (Nu/Nu) mice; conditions: for clearance (Cl/F): range over doses; for AUC(0-t) / Cmax / MRT / Vd/F / MRT inf / Tmax / half-life / AUC(0-inf): female, athymic nude (Nu/Nu), mouse, plasma
In short: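 Female athymic nude mice, 3–4 weeks old, received a single 0.1 mL dose at 10, 20 or 40 mg/kg, given IP or by oral gavage. Vehicle was cremophor:ethanol:PBS (12.5:12.5:75). Four to five mice per group were killed at 0.5, 1, 4, 8 and 12 h. Cardiac blood went into sodium citrate on ice. Plasma was protein-precipitated with internal standard and assayed by UPLC/MS/MS (5–1000 ng/mL). Pooled non-compartmental analysis used linear/log-linear trapezoids.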

Akt and Jun kinase (JNK) = conditions: breast and prostate cancer cell lines; cited from earlier work
human leukemic cell = conditions: cited from earlier work
Rho GTPase Cdc42 = conditions: higher concentrations; cited from earlier work
[5] = tested on: p21-activated kinase 1 (PAK1); conditions: cited from earlier work
endothelial cells = conditions: in vitro; cited from earlier work
human T-lymphocyte = conditions: cited from earlier work
murine leukemic cell = conditions: cited from earlier work
[6] = tested on: Rac with the guanine nucleotide exchange factor Vav2; conditions: cited from earlier work
[7] = Physicochemical properties
murine melanoma cell = conditions: cited from earlier work
c-Myc and Cyclin D = conditions: breast and prostate cancer cell lines; cited from earlier work
metastatic cancer cells [8] = conditions: cited from earlier work
[9] = Benchtop (5 Hr), nominal 5 ng/mL
[10] = Benchtop (5 Hr), nominal 1000 ng/mL

Compound: CS(=O)(=O)CCNCc1ccc(-c2ccc3ncnc(Nc4ccc(OCc5cccc(F)c5)c(Cl)c4)c3c2)o1 [lapatinib]
systemic bioavailability (F) ([1]; 10 mg/kg oral input): 43 – 50% | time-to-peak (Tmax) ([1]; PO, 10 mg/kg, male mice): 0.5 h

stability in mouse plasma ([2]; 12 freeze-thaw cycles lasting 12 hours and six freeze-thaw cycles lasting 24 hours): stable | Concentration Measured (Mean ± S.D.) [2, 9]: 4.67 ± 0.36 ng/mL | Accuracy (% RE) [2, 9]: −6.6 % RE | Concentration Measured (Mean ± S.D.) [2, 10]: 999.39 ± 17.23 ng/mL | Accuracy (% RE) [2, 10]: −0.1 % RE | Accuracy (% RE) ([2]; Freeze-Thaw 6 Cycles (24 Hr), nominal 5 ng/mL): 14.3 % RE | Accuracy (% RE) ([2]; Freeze-Thaw 6 Cycles (24 Hr), nominal 1000 ng/mL): 11.6 % RE | Concentration Measured (Mean ± S.D.) ([2]; Freeze-Thaw 6 Cycles (24 Hr), −80°C, nominal 5 ng/mL): 5.71 ± 0.34 ng/mL | Concentration Measured (Mean ± S.D.) ([2]; Freeze-Thaw 6 Cycles (24 Hr), −80°C, nominal 1000 ng/mL): 1116.32 ± 27.38 ng/mL | Accuracy (% RE) ([2]; Freeze-Thaw 12 Cycles (12 Hr), nominal 5 ng/mL): 11.3 % RE | Accuracy (% RE) ([2]; Freeze-Thaw 12 Cycles (12 Hr), nominal 1000 ng/mL): 12.8 % RE | Concentration Measured (Mean ± S.D.) ([2]; Freeze-Thaw 12 Cycles (12 Hr), −80°C, nominal 5 ng/mL): 5.57 ± 0.05 ng/mL | Concentration Measured (Mean ± S.D.) ([2]; Freeze-Thaw 12 Cycles (12 Hr), −80°C, nominal 1000 ng/mL): 1127.70 ± 14.36 ng/mL | Accuracy (% RE) ([2]; Long Term Stability 26 Days, nominal 5 ng/mL): 4.9 % RE | Accuracy (% RE) ([2]; Long Term Stability 26 Days, nominal 1000 ng/mL): 0.4 % RE | Concentration Measured (Mean ± S.D.) ([2]; Long Term Stability 26 Days, −20°C, nominal 5 ng/mL): 5.24 ± 0.08 ng/mL | Concentration Measured (Mean ± S.D.) ([2]; Long Term Stability 26 Days, −20°C, nominal 1000 ng/mL): 1004.39 ± 25.98 ng/mL | Accuracy (% RE) ([2]; Long Term Stability 111 Days, nominal 5 ng/mL): −1.3 % RE | Accuracy (% RE) ([2]; Long Term Stability 111 Days, nominal 1000 ng/mL): −4.3 % RE | Concentration Measured (Mean ± S.D.) ([2]; Long Term Stability 111 Days, −20°C, nominal 5 ng/mL): 4.94 ± 0.29 ng/mL | Concentration Measured (Mean ± S.D.) ([2]; Long Term Stability 111 Days, −20°C, nominal 1000 ng/mL): 956.77 ± 79.26 ng/mL | Concentration Measured (Mean ± S.D.) ([2]; Post Preparation (237 Hours), ambient temperature, nominal 10 ng/mL): 10.79 ± 0.25 ng/mL | Concentration Measured (Mean ± S.D.) ([2]; Post Preparation (237 Hours), ambient temperature, nominal 30 ng/mL): 32.20 ± 1.40 ng/mL | Concentration Measured (Mean ± S.D.) ([2]; Post Preparation (237 Hours), ambient temperature, nominal 75 ng/mL): 83.79 ± 2.06 ng/mL | Concentration Measured (Mean ± S.D.) ([2]; Post Preparation (237 Hours), ambient temperature, nominal 750 ng/mL): 838.83 ± 22.57 ng/mL | Accuracy (% RE) ([2]; Post Preparation (237 Hours), nominal 10 ng/mL): 7.88 % RE | Accuracy (% RE) ([2]; Post Preparation (237 Hours), nominal 30 ng/mL): 7.32 % RE | Accuracy (% RE) ([2]; Post Preparation (237 Hours), nominal 75 ng/mL): 11.72 % RE | Accuracy (% RE) ([2]; Post Preparation (237 Hours), nominal 750 ng/mL): 11.84 % RE | stability in mouse plasma ([2]; all of the conditions tested in the validation): very stable | stability in mouse plasma ([2]; ambient temperature, five hours and 237 hours): stable | stability in mouse plasma ([2]; long-term at –20°C, 26 days and 111 days): stable | Cl/F ([4]; IP, 10 mg/kg): 494.2 ± 79.4 mL/h | Lambda-z ([4]; IP, 10 mg/kg): .12 ± 0.01 hr ^−1 | AUC0-t/Dose ([4]; IP, 10 mg/kg, n=5): 32.80 ± 4.21^a | Cl/F ([4]; IP, 20 mg/kg): 464.7 ± 51.5 mL/h | Lambda-z ([4]; IP, 20 mg/kg): .15 ± .01 hr ^−1 | AUC0-t/Dose ([4]; IP, 20 mg/kg, n=5): 38.42 ± 3.53^a | Cl/F ([4]; IP, 40 mg/kg): 394.2 ± 46.6 mL/h | Lambda-z ([4]; IP, 40 mg/kg): .18 ± .01 hr ^−1 | AUC0-t/Dose ([4]; IP, 40 mg/kg, n=5): 46.75 ± 5.42^a | clearance (Cl/F) ([4]; IP): 394 to 494 mL/h and 394.2 to 494.2 mL/h | relative bioavailability after oral gavage ([4]; PO vs IP, range over the tested doses): 26% - 40% | plasma drug concentrations lower after PO than after IP ([4]; PO vs corresponding IP dosages): ~ 10 times | Cl/F ([4]; PO, 10 mg/kg): 1315.3 mL/h and 1315.3 ± 281.7 mL/h | Lambda-z ([4]; PO, 10 mg/kg): .20 ± .01 hr ^−1 | AUC0-t/Dose ([4]; PO, 10 mg/kg, n=4): 13.37 ± 2.25 | Frel (relative bioavailability, PO to IP) ([4]; PO, 20 mg/kg): 33.4 ± 4.9% | AUC0-t/Dose ([4]; PO, 20 mg/kg, n=4): 12.85 ± 3.11 | Cl/F ([4]; PO, 40 mg/kg): 1251.4 mL/h and 1251.4 ± 388.1 mL/h | Frel (relative bioavailability, PO to IP) ([4]; PO, 40 mg/kg): 26.0 ± 3.1% | Lambda-z ([4]; PO, 40 mg/kg): .12 ± .001 hr ^−1 | AUC0-t/Dose ([4]; PO, 40 mg/kg, n=4): 12.17 ± 2.9 | clearance (Cl/F) ([4]; PO): 1251 to 1315 mL/h | elimination half-life (t1/2) ([4]; PO, range over the tested doses): 3.44 to 5.87 h | Vss ([4]; after IP doses, approximately): 65 to 72 L/kg BW | AUC(0-t) ([4]; ip): 328 to 1870 ng·h/mL | Cmax ([4]; ip): 163 to 835 ng/mL | MRT ([4]; ip): 4.21 to 6.75 h | Vd/F ([4]; ip): 2.2 to 4.1 L | AUC(0-t) ([4]; ip, 10 mg/kg): 328 ± 42.1 ng·h/mL | Cmax ([4]; ip, 10 mg/kg): 163 ± 17.7 ng/mL | MRT inf ([4]; ip, 10 mg/kg): 6.75 ± 0.27 h | Tmax ([4]; ip, 10 mg/kg): 0.5 h | Vd/F ([4]; ip, 10 mg/kg): 4.09 ± 0.297 L | half-life ([4]; ip, 10 mg/kg, t1/2, IP): 5.73 ± 0.43 h | AUC(0-t) ([4]; ip, 20 mg/kg): 768 ± 70.6 ng·h/mL | Cmax ([4]; ip, 20 mg/kg): 455 ± 50.3 ng/mL | MRT inf ([4]; ip, 20 mg/kg): 4.73 ± 0.27 h | Tmax ([4]; ip, 20 mg/kg): 0.5 h | Vd/F ([4]; ip, 20 mg/kg): 3.12 ± 0.0927 L | half-life ([4]; ip, 20 mg/kg, t1/2, IP): 4.66 ± 0.35 h | AUC(0-inf) ([4]; ip, 40 mg/kg): 328 to 1870 ng·h/mL | AUC(0-t) ([4]; ip, 40 mg/kg): 1870 ± 217 ng·h/mL | Cmax ([4]; ip, 40 mg/kg): 834 ± 88.9 ng/mL | MRT inf ([4]; ip, 40 mg/kg): 4.21 ± 0.14 h | Tmax ([4]; ip, 40 mg/kg): 0.5 h | Vd/F ([4]; ip, 40 mg/kg): 2.16 ± 0.337 L | half-life ([4]; ip, 40 mg/kg, t1/2, IP): 3.79 ± 0.12 h | Tmax ([4]; other: intraperitoneal and oral, 20 mg/kg): 0.5 h | AUC(0-t) ([4]; po): 134 to 487 ng·h/mL | Cmax ([4]; po): 26 to 90 ng/mL | MRT ([4]; po): 6.59 to 8.76 h | Vd/F ([4]; po): 6.5 to 10.6 L | AUC(0-t) ([4]; po, 10 mg/kg): 134 ± 22.5 ng·h/mL | Cmax ([4]; po, 10 mg/kg): 26.1 ± 10.1 ng/mL | MRT inf ([4]; po, 10 mg/kg): 6.59 ± 0.37 h | Tmax ([4]; po, 10 mg/kg): 0.5 h | Vd/F ([4]; po, 10 mg/kg): 6.53 ± 1.78 L | half-life ([4]; po, 10 mg/kg, t1/2, PO): 3.44 ± 0.15 h | AUC(0-t) ([4]; po, 20 mg/kg): 257 ± 62.3 ng·h/mL | Cmax ([4]; po, 20 mg/kg): 35.1 ± 11 ng/mL | Tmax ([4]; po, 20 mg/kg): 1 h | AUC(0-inf) ([4]; po, 40 mg/kg): 133 to 487 ng·h/mL | AUC(0-t) ([4]; po, 40 mg/kg): 487 ± 116 ng·h/mL | Cmax ([4]; po, 40 mg/kg): 89.7 ± 17.6 ng/mL | MRT inf ([4]; po, 40 mg/kg): 8.76 ± 0.43 h | Tmax ([4]; po, 40 mg/kg): 0.5 h | Vd/F ([4]; po, 40 mg/kg): 10.6 ± 3.39 L | half-life ([4]; po, 40 mg/kg, t1/2, PO): 5.87 ± 0.06 h | share of the drug in the bloodstream ([4]; suggested by Vss values): < 1% | pKa [7]: 5 | lipid solubility ([7]; source not stated): highly lipid-soluble
Compound: CCn1c2ccccc2c2cc(Nc3ccnc(NCCCN4CCOCC4)n3)ccc21 [EHop-016, (N4-(9-Ethyl-9H-carbazol-3-yl)-N2-(3-morpholin-4-yl-propyl)-pyrimidine-2,4-diamine)]
concentration at which apoptosis is activated (metastatic cancer cells [3]): > 10 µM | concentration at which cell viability is reduced (metastatic cancer cells [3]): > 10 µM | tumor growth, metastasis and angiogenesis (mammary fat pad tumor): effective at reducing mammary fat pad tumor growth, metastasis, and angiogenesis | IC50 (Rac): 1 µM | Akt and Jun kinase (JNK) activities (Akt and Jun kinase (JNK)): decreased | human leukemic cell growth (human leukemic cell): inhibits | concentration at which activity of the Rho GTPase Cdc42 is inhibited (Rho GTPase Cdc42): > 10 µM | activity of PAK1 [5]: inhibit | Rac activity and capillary tube formation of endothelial cells (endothelial cells): inhibition | human T-lymphocyte migration (human T-lymphocyte): inhibits | murine leukemic cell growth (murine leukemic cell): inhibits | interaction of Rac with Vav2 [6]: disrupt | murine melanoma cell migration (murine melanoma cell): inhibits | expression of c-Myc and Cyclin D (c-Myc and Cyclin D): decreased | Rac-directed lamellipodia formation and directed cell migration (metastatic cancer cells [8]): inhibit

— PMC4306626 (Journal of chromatography. B, Analytical technologies in …, 2015)
